Active and inactive are the calls of the source. No cut-off for these calls is given here.
How the values were obtained:
[1] = tested on: OVCAR-3; test: Cytotoxicity against human OVCAR3 cells assessed as residual growth at 10 uM; type: functional
[2] = tested on: NCI-H460; test: Cytotoxicity against human NCI-H460 cells assessed as residual growth at 10 uM; type: functional
[3] = tested on: HOP-62; test: Cytotoxicity against human HOP62 cells assessed as residual growth at 10 uM; type: functional
[4] = tested on: SK-MEL-28; test: Effect on mitochondrial morphology in human SK-MEL-28 cells at 5 uM after 24 hrs by MitoTracker Green FM-based fluorescence microscopic analysis; type: functional, cell-based
Method in brief: (§1)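 SKMEL-28 cells seeded on glass coverslips 48 h before treatment at 5 µM (3 to 48 h); two washes, mitochondria stained with 100 nM MitoTracker Green FM in phenol red-free RPMI for 30 min, rinsed twice, viewed by fluorescence microscopy. Three coverslips per condition.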

[5] = tested on: PC-3; test: Cytotoxicity against human PC3 cells assessed as residual growth at 10 uM; type: functional
[6] = tested on: CAKI-1; test: Cytotoxicity against human Caki1 cells assessed as residual growth at 10 uM; type: functional
[7] = tested on: NCI-H322M; test: Cytotoxicity against human NCI-H322M cells assessed as residual growth at 10 uM; type: functional
[8] = tested on: A498; test: Cytotoxicity against human A498 cells assessed as residual growth at 10 uM; type: functional
[9] = tested on: HOP-92; test: Cytotoxicity against human HOP92 cells assessed as residual growth at 10 uM; type: functional
[10] = tested on: Melanoma cell; test: Cytotoxicity against human Melanoma cells assessed as growth inhibition after 72 hrs by MTT-based colorimetric assay; type: functional
Method in brief: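 Eleven human primary melanoma cultures treated for 72 h with the fumarate salt. Growth inhibition read by colorimetric MTT assay, with IC50 taken as 50% reduction of the cell population. Maximal concentration tested was 100 µM. Run once in sextuplicate.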

[11] = tested on: LoVo; test: Cytotoxicity against apoptotic-sensitive human LoVo cells assessed as growth inhibition after 72 hrs by MTT-based colorimetric assay; type: functional, cell-based; settings: Homo sapiens, LoVo, 72 h
Method in brief: (§2)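 MTT colorimetric assay, 72 h exposure to the fumarate salt. Read-out is reduction of MTT to formazan by living cells. IC50 is the concentration that reduces the whole cell population by 50%. Six replicates per condition. Where compounds were not tested on every line, apoptosis-sensitive lines were PC3, MCF-7, LoVo and B16F10, and apoptosis-resistant lines were U373, T98G, A549 and SK-MEL-28.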

[12] = tested on: SK-OV-3; test: Cytotoxicity against human SKOV3 cells assessed as residual growth at 10 uM; type: functional
[13] = tested on: OVCAR-8; test: Cytotoxicity against human OVCAR8 cells assessed as residual growth at 10 uM; type: functional
[14] = Cytotoxicity against human UACC257 cells assessed as residual growth at 10 uM; type: functional, UACC-257
[15] = tested on: SNB-75; test: Cytotoxicity against human SNB75 cells assessed as residual growth at 10 uM; type: functional
[16] = tested on: K562; test: Cytotoxicity against human K562 cells assessed as residual growth at 10 uM; type: functional
[17] = tested on: RPMI-8226; test: Cytotoxicity against human RPMI8226 cells assessed as residual growth at 10 uM; type: functional
[18] = Cytotoxicity against HLF cells assessed as growth inhibition after 72 hrs by MTT-based colorimetric assay; type: cell-based; settings: Homo sapiens; method in brief: as §2
[19] = tested on: SK-MEL-5; test: Cytotoxicity against human SK-MEL-5 cells assessed as residual growth at 10 uM; type: functional
[20] = tested on: MCF7; test: Cytotoxicity against apoptotic-sensitive human MCF7 cells assessed as growth inhibition after 72 hrs by MTT-based colorimetric assay; type: functional, cell-based; settings: Homo sapiens, MCF7, 72 h; method in brief: as §2
[21] = tested on: SK-MEL-28; test: Increase in cell size of human SK-MEL-28 cells at 5 uM after 24 hrs by MitoTracker Green FM-based fluorescence microscopic analysis; type: functional; method in brief: as §1
[22] = Cytotoxicity against apoptotic-resistant human U373 cells assessed as growth inhibition after 72 hrs by MTT-based colorimetric assay; type: functional, cell-based, U-373MG ATCC; settings: Homo sapiens, U373 MG, 72 h; method in brief: as §2
[23] = Cytotoxicity against human OVCAR5 cells assessed as residual growth at 10 uM; type: functional, OVCAR-5
[24] = tested on: HCT-116; test: Cytotoxicity against human HCT116 cells assessed as residual growth at 10 uM; type: functional
[25] = tested on: DU-145; test: Cytotoxicity against human DU145 cells assessed as residual growth at 10 uM; type: functional
[26] = tested on: MOLT-4; test: Cytotoxicity against human MOLT4 cells assessed as residual growth at 10 uM; type: functional
[27] = tested on: HT-29; test: Cytotoxicity against human HT-29 cells assessed as residual growth at 10 uM; type: functional
[28] = tested on: T98G; test: Cytotoxicity against apoptotic-resistant human T98G cells assessed as growth inhibition after 72 hrs by MTT-based colorimetric assay; type: functional, cell-based; settings: Homo sapiens, T98G, 72 h; method in brief: as §2
[29] = tested on: SF-539; test: Cytotoxicity against human SF539 cells assessed as residual growth at 10 uM; type: functional
[30] = tested on: ACHN; test: Cytotoxicity against human ACHN cells assessed as residual growth at 10 uM; type: functional
[31] = tested on: SK-MEL-28; test: Cytostatic activity against apoptotic-resistant human SK-MEL-28 cells assessed as increase in cell size at 5 uM after 72 hrs by quantitative videomicroscopy; type: functional, cell-based
Method in brief: (§3)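 SK-MEL-28 cells exposed to 5 µM for 24, 48 and 72 h. Cell cycle was read by flow cytometry with propidium iodide plus TUNEL double staining (APO-Direct kit), in quadruplicate. Videomicroscopy photographed each field every 4 min over 72 h. Global growth is cells at a time point divided by cells at time 0; the treated/control ratio gives GGR. Cell death was judged from morphology. Run twice, in triplicate and in quadruplicate.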

[32] = tested on: SK-MEL-2; test: Cytotoxicity against human SK-MEL-2 cells assessed as residual growth at 10 uM; type: functional
[33] = tested on: SK-MEL-28; test: Effect on oxygen consumption in human SK-MEL-28 cells at 10 uM by oxygraphic analysis; type: functional, cell-based
Method in brief: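 Compound added directly at 10 µM to the oxygraph chamber holding SKMEL-28 cells; ROUTINE respiration recorded by Clark-electrode high-resolution respirometry at 37 °C in phenol red-free DMEM with glucose 1 g/L and pyruvate 110 mg/L, with stirring.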

[34] = tested on: PC-3; test: Cytotoxicity against apoptotic-sensitive human PC3 cells assessed as growth inhibition after 72 hrs by MTT-based colorimetric assay; type: functional, cell-based; settings: Homo sapiens, PC-3, 72 h; method in brief: as §2
[35] = Cytotoxicity against human UO31 cells assessed as residual growth at 10 uM; type: functional, UO-31
[36] = tested on: HL-60(TB); test: Cytotoxicity against human HL-60(TB) cells assessed as residual growth at 10 uM; type: functional
[37] = tested on: NHDF; test: Cytotoxicity against human NHDF cells assessed as growth inhibition after 72 hrs by MTT-based colorimetric assay; type: cell-based; method in brief: as §2
[38] = tested on: SK-MEL-28; test: Cytotoxicity against apoptotic-resistant human SK-MEL-28 cells assessed as cell death at 5 uM after 72 hrs by quantitative videomicroscopy; type: functional, cell-based; method in brief: as §3
[39] = tested on: UACC-62; test: Cytotoxicity against human UACC62 cells assessed as residual growth at 10 uM; type: functional
[40] = tested on: COLO 205; test: Cytotoxicity against human COLO205 cells assessed as residual growth at 10 uM; type: functional
[41] = tested on: SNB-19; test: Cytotoxicity against human SNB19 cells assessed as residual growth at 10 uM; type: functional
[42] = tested on: SK-MEL-28; test: Cell cycle arrest in apoptotic-resistant human SK-MEL-28 cells at 5 uM after 24 to 72 hrs by double propidium iodide staining-based flow cytometry; type: functional; method in brief: as §3
[43] = tested on: MDA-MB-468; test: Cytotoxicity against human MDA-MB-468 cells assessed as residual growth at 10 uM; type: functional

Structure (SMILES): C=CCCCCOc1ccccc1-c1cnc(OCCCCC=C)n1C
- Activity [1]: 51.28%
- Activity [2]: 55.6%
- Activity [3]: 77.15%
- Activity [4]: inactive
- Activity [5]: 73.54%
- Activity [6]: 54.94%
- Activity [7]: 71.99%
- Activity [8]: 51.15%
- Activity [9]: 75.18%
- Activity [10]: Active
- IC50 [11]: 5 µM
- Activity [12]: 74.99%
- Activity [13]: 83.91%
- Activity [14]: 66.63%
- Activity [15]: 81.88%
- Activity [16]: 30.53%
- Activity [17]: 80.75%
- IC50 [18]: 22 µM
- Activity [19]: 83.67%
- IC50 [20]: 5 µM
- Activity [21]: Active
- IC50 [22]: 7 µM
- Activity [23]: 95.17%
- Activity [24]: 61.02%
- Activity [25]: 92.64%
- Activity [26]: 91.38%
- Activity [27]: 18.11%
- IC50 [28]: 4 µM
- Activity [29]: 81.04%
- Activity [30]: 84.54%
- Activity [31]: Active
- Activity [32]: 46.08%
- Activity [33]: inactive
- IC50 [34]: 9 µM
- Activity [35]: 69.27%
- Activity [36]: 66.52%
- IC50 [37]: 36 µM
- Activity [38]: inactive
- Activity [39]: 55.73%
- Activity [40]: 46.04%
- Activity [41]: 91.08%
- Activity [42]: inactive
- Activity [43]: 25.48%
